Details in all cases: read-out: ED50 (the source's name)
One test relates to Col2. The test is described as follows: Cytotoxicity against human Col2 cells by SRB assay. The test is classed as functional. The procedure, abridged: (§1)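 Colorimetric cytotoxicity read-out on a panel of cultured mammalian cancer cell lines, run by an earlier published method, with ellipticine as the positive control.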
(Sulforhodamine B stains cellular protein and so reports cell mass.)

Test [1] can be described thus: Cytotoxicity against rat ASK cells by SRB assay.
Test [2] is described as follows: Cytotoxicity against human BCA1 cells by SRB assay. The test is classed as functional. The procedure, abridged: as §1
The next test relates to Lu1. In words: Cytotoxicity against human Lu1 cells by SRB assay. The test is classed as functional. Summed up: as §1
The next test concerns KB. In words: Cytotoxicity against human KB cells by SRB assay. Type of test: functional. Summed up: as §1
A further test concerns P388. The test is described as follows: Cytotoxicity against mouse P388 cells by SRB assay. Type of test: functional. Summed up:
as §1

≈ marks a conversion by molar mass, not a printed value.

For the compound `O=C1C=C[C@H](OC(=O)/C=C/c2ccccc2)[C@H]([C@H](OC(=O)/C=C/c2ccccc2)[C@H](OC(=O)/C=C/c2ccccc2)c2ccccc2)O1`, the EC50 with Col2 is over 5 µg/mL; in test [1], over 5 µg/mL; in test [2], over 5 µg/mL; with Lu1, over 5 µg/mL; in the test with KB, over 5 µg/mL; with P388, 3.1 µg/mL (≈ 4.84 µM).

In the case of `O=C1C=C[C@H](OC(=O)/C=C/c2ccccc2)[C@H]([C@H](O)[C@H](O)c2ccccc2)O1`, the EC50 turned out to be 1.9 µg/mL (≈ 4.99 µM) with Col2; 1.6 µg/mL (≈ 4.21 µM) in test [1]; 0.92 µg/mL (≈ 2.42 µM) in test [2]; 1.9 µg/mL (≈ 4.99 µM) in the test with Lu1; 1.7 µg/mL (≈ 4.47 µM) in the test with KB; 0.18 µg/mL (≈ 0.473 µM) with P388.

In the case of `O=C1C=C[C@]2(C[C@H](O)[C@@H](c3ccccc3)O2)O1`, the EC50 with Col2 is 4 µg/mL (≈ 17.2 µM); in test [1], 3.1 µg/mL (≈ 13.3 µM); in test [2], 3.2 µg/mL (≈ 13.8 µM); in the test on Lu1, over 5 µg/mL; in the test on KB, 3.3 µg/mL (≈ 14.2 µM); in the test with P388, 1.1 µg/mL (≈ 4.74 µM).

Regarding `O=C(/C=C/c1ccccc1)O[C@@H]1[C@H]([C@@H](O)c2ccccc2)O[C@H]2CC(=O)O[C@@H]12` [(+)-CRASSALACTONE B], the EC50 with Col2 was over 5 µg/mL; in test [1], over 5 µg/mL; in test [2] it was over 5 µg/mL; in the test with Lu1, over 5 µg/mL; in the test on KB, over 5 µg/mL; in the test on P388 it was 3.8 µg/mL (≈ 9.99 µM).

For the compound `O=C(/C=C/c1ccccc1)O[C@H](c1ccccc1)[C@H]1O[C@@H]2CC(=O)O[C@@H]2[C@H]1O` [(+)-CRASSALACTONE C], the EC50 (in the test on Col2; in test [1]; in test [2]; in the test on Lu1; in the test with KB; in the test with P388) was over 5 µg/mL in each case.

For `COc1c(O)cc2c3c(cc4ccccc4c13)NC2=O` [ARISTOLACTAM AII], the EC50 was over 5 µg/mL in the test on Col2; over 5 µg/mL in test [1]; over 5 µg/mL in test [2]; over 5 µg/mL with Lu1; over 5 µg/mL in the test on KB; 2.7 µg/mL (≈ 10.2 µM) in the test on P388.

Regarding `Cc1c2ccncc2c(C)c2c1[nH]c1ccccc12` [ELLIPTECINE], the EC50 with Col2 was determined as 0.53 µg/mL (≈ 2.15 µM); in test [1] it was 0.6 µg/mL (≈ 2.44 µM); in test [2], 0.65 µg/mL (≈ 2.64 µM); with Lu1, 0.56 µg/mL (≈ 2.27 µM); in the test with KB it was 0.65 µg/mL (≈ 2.64 µM); with P388 it was 0.52 µg/mL (≈ 2.11 µM).

These data come from ChEMBL document CHEMBL1158128, “Cytotoxic styryl-lactones from the leaves and twigs of Polyalthia crassa” (2006).
